Shown are actives, neighbours in structure and some others; about 2.3% of the full set was active somewhere.
TRPC4 potent – TRPC4 (mouse) allosteric potentiation; 310,000 tested, 0.42% active; B-score at 10 µM; HEK293 TRPC4beta/mu-opioid, DAMGO EC20, Fluo-4 Ca2+ flux; stronger effect = higher value; Q9QUQ5;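 active = B-score of calcium response area above 5 SD of library B-scores, with initial fluorescence ratio within 5 SD of library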
TRPC6 inhibitor – mouse TRPC6 channel inhibition; 310,000 tested, 1.1% active; HEK293-TRPC6, membrane potential dye, ACh-evoked depolarization; stronger effect = lower value; B-score at 10 µM; Q61143;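 active = B-score under library mean minus 3 SD, initial fluorescence not abnormally high, positive integrated signal ratio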;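 also: B-score derived from integrated fluorescence ratio over the kinetic read; more negative B-score means stronger inhibition of depolarization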
TRPC4 act – TRPC4 (mouse) channel activation. Q9QUQ5. 310,000 tested, 0.49% active. HEK293 TRPC4beta/mu-opioid, Fluo4 calcium fluorescence; stronger effect = higher value. B-score at 10 µM;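 active = B-score above 5 SD of library B-scores, and initial fluorescence ratio not above library mean plus 5 SD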;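 also: positive B-score marks a calcium rise read as TRPC4 activation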
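Material: TRPC4beta and mu-opioid receptor HEK293 stable cells | Incubation: 45 min room-temperature Fluo4 loading, 110 s read | Detection: Kinetic Fluo4 calcium fluorescence | Measure: Integrated baseline-normalised fluorescence ratio, converted to per-well B score | Benchmarks: Low control buffer alone, high control maximal DAMGO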
TRPC4 block – TRPC4 (mouse) channel inhibition | Q9QUQ5 | HEK293 TRPC4beta/mu-opioid, DAMGO-evoked Fluo4 calcium flux; stronger effect = lower value | B-score at 10 µM | 300,000 tested, 0.39% active;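 active = B-score over 3 SD under the library average, no early fluorescence shift, positive overall ratio signal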
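Signal: kinetic Fluo4 fluorescence imaging of calcium influx. Material: stable TRPC4beta/mu-opioid receptor HEK293 cells. Probe or stimulus: DAMGO in two steps, submaximal then maximal.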
Yeast superoxide – lowers age-related superoxide in aged yeast cells. AID 2690. 330,000 tested, 0.18% active. superoxide response (% of plate mean), % at 10 µM. S. cerevisiae aged cells, superoxide DHE fluorescence; stronger effect = lower value;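 active = superoxide response under a set limit, about three screen SD below normal, cut at about 65% in these data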;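 also: yeast aged for seven days with compound at 30 °C before DHE staining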
TRPC6 act – activators of mouse TRPC6 channel; Q61143; HEK293-TRPC6 membrane potential dye fluorescence; stronger effect = higher value; B-score at 10 µM; 310,000 tested, 0.13% active;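 active = B-score of the integrated fluorescence ratio above library mean plus 3 SD, and starting fluorescence ratio within library mean plus 5 SD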;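 also: higher score means more depolarization so channel activation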
TRPC4 spec 2 – mouse TRPC4 off-target activity of TRPC6 inhibitors, second screen | shares compounds with TRPC6 inhibitor | HEK293 TRPC4/MOR, membrane potential dye fluorescence; channel activated by saturating DAMGO dose | inhibition, % at 10 µM | 920 tested, 42% active;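 active = compounds whose fluorescence signal differed from control wells by over 3 SD, either direction, in both duplicate plates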
TRPC4 spec – selectivity of TRPC6 inhibitors: effect on mouse TRPC4. AID 2777. activity change, negative = inhibition, % at 10 µM. HEK293 TRPC4/mu-opioid, membrane potential fluorescence. 920 tested, 61% active. shares compounds with TRPC6 inhibitor;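 active = rise or fall in signal beyond 3 SD of buffer-only wells in both replicate plates, either sign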;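 also: integrated kinetic ratio of fluorescence range over baseline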
HEK293 MPD ctr 2-1 – second check of TRPC6 inhibitor effects in parental HEK293 cells | AID 2779 | signal change vs control, % at 10 µM | 920 tested, 31% active | parental HEK293 membrane potential dye fluorescence; maximal acetylcholine challenge after compound addition | shares compounds with TRPC6 inhibitor;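 active = membrane potential signal moving either way by over 3 SD of the maximum-effect control, in both duplicate plates, meaning non-specific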
HEK293 MPD ctr-1 – counter-screen for TRPC6 inhibitors: effect in parental HEK293 cells; membrane potential signal change, % at 10 µM; AID 2780; shares compounds with TRPC6 inhibitor; parental HEK293 membrane potential dye fluorescence; 920 tested, 60% active;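 active = membrane potential signal shifting up or down by more than 3 SD of buffer-only wells, on both duplicate plates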
HEK293 MPD ctr-2 – checks TRPC6 modulator effects in parental HEK293 cells; shares compounds with TRPC6 inhibitor; membrane potential dye fluorescence; membrane potential signal change, % at 10 µM; 2,400 tested, 51% active;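 active = membrane potential signal moves up or down beyond 5 SD from buffer-only wells, on both duplicate plates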
HEK293 MPD ctr 2-2 – parental HEK293 nonspecific activity of TRPC6 modulators, second screen; 2,400 tested, 14% active; membrane potential dye fluorescence; after compound, maximal acetylcholine stimulation; shares compounds with TRPC6 inhibitor; AID 488926; inhibition, % at 10 µM;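 active = membrane potential signal drops by more than 5 SD from the mean control signal, in both duplicate plates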
TRPC4 ctr mod – mouse TRPC4 off-target activity of TRPC6 modulators. 2,400 tested, 69% active. percent change from control (negative = decrease, positive = increase), % at 10 µM. shares compounds with TRPC6 inhibitor. HEK293 TRPC4/mu-opioid, membrane potential fluorescence;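 active = membrane potential signal moved up or down beyond 5 SD of buffer control wells, in both duplicate plates, actives on both sides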
TRPC4 ctr inh 2 – second selectivity test of TRPC6 modulators against mouse TRPC4. shares compounds with TRPC6 inhibitor. HEK293 TRPC4/mu-opioid, membrane potential dye fluorescence; stimulated with maximal-effect DAMGO. inhibition, % at 10 µM. 2,400 tested, 55% active. AID 488928;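 active = drop in membrane potential signal beyond 5 SD of the control wells in both duplicate plates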;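 also: TRPC4 counter screen for TRPC6 hits run under conditions tuned for TRPC6 not TRPC4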
TRPC6 block conf – mouse TRPC6 inhibitor confirmation; shares compounds with TRPC6 inhibitor; HEK293-TRPC6, membrane potential dye, ACh-evoked depolarization; inhibition, % at 10 µM; 3,300 tested, 43% active; AID 488960;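 active = fluorescence ratio falls more than 5 SD below the full-stimulation control mean, in both duplicate runs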;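 also: integrated fluorescence ratio of peak minus minimum over baseline after agonist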
TRPC6 act conf – confirmation of mouse TRPC6 activators. shares compounds with TRPC6 inhibitor. HEK293-TRPC6 membrane potential dye fluorescence, FDSS. activation, % at 10 µM. 2,800 tested, 11% active. AID 488961;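 active = ratio signal rise beyond 5 SD above unstimulated control wells' mean, seen in both duplicate runs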
Hits are given with their value; n = inactive; x = no result shown.

SMILES	TRPC4 potent	TRPC6 inhibitor	TRPC4 act	TRPC4 block	Yeast superoxide	TRPC6 act	HEK293 MPD ctr-2	HEK293 MPD ctr 2-2	TRPC4 ctr mod	TRPC4 ctr inh 2	TRPC6 block conf	TRPC6 act conf	others
O=C(CSc1nc(O)c(Cc2ccccc2)c(=O)[nH]1)Nc1nnc(SCc2ccccc2)s1	n	n	n	n	n	20	308%	n	58%	n	n	142%
CCN(CC)CCNC(=O)c1ccc2c(=O)n(C3CCCC3)c(=S)[nH]c2c1	n	-6.8	n	n	n	n	x	x	x	x	n	n	TRPC4 spec 2=n;TRPC4 spec=n;HEK293 MPD ctr 2-1=n;HEK293 MPD ctr-1=n
CCc1occc(=O)c1Oc1cc(NN2CCCCC2)c([N+](=O)[O-])cc1[N+](=O)[O-]	n	-7.4	n	n	n	n	x	x	x	x	n	n	TRPC4 spec 2=n;TRPC4 spec=n;HEK293 MPD ctr 2-1=n;HEK293 MPD ctr-1=n
CC(=O)c1ccc(NC(=O)Nc2ccncc2)cc1	n	-5.2	43	-6	n	n	-142%	74%	-12%	52%	48%	n
CCN(CC)CC(=O)Nc1c2c(nc3ccccc13)N(C)CC2	n	-7.49	n	n	n	n	-213.0%	n	-30.5%	54.0%	47.5%	n
Cn1cnnc1SCC(=O)NCCC1=CCCCC1	x	x	x	x	n	x	x	x	x	x	x	x
O=C(CNCC1CCCO1)Nc1ccc(N2CCCCCC2)cc1 (stereo not given)	n	-6.28	n	n	n	n	n	n	-16.0%	33.0%	n	n
CCCC(=O)Nc1ccc(C#Cc2ccccc2)cc1	n	n	n	n	n	n	x	x	x	x	x	x
COc1cccc2cc(-c3nnc(SCC(=O)Nc4nc(C)cs4)n3C)oc12	n	n	n	n	n	n	x	x	x	x	x	x
CCN(C(=O)c1nn(-c2ccc(OC)cc2)c(=O)c2c1c1ccccc1n2C)c1ccc(OC)cc1	n	n	n	n	n	n	x	x	x	x	x	x
COc1cc(/C=C/C(=O)c2ccc3c(c2)OCCO3)cc(Br)c1OCC(=O)N(C)C	n	n	n	n	n	12.9	126.0%	n	27.0%	n	n	51.0%
O=C(COC(=O)c1cnccn1)Nc1ccccc1-c1ccccc1	x	x	x	x	n	x	x	x	x	x	x	x
CC(=O)c1cnc(Nc2nc(C)c3ccc(C)cc3n2)nc1C	n	-5.7	n	n	n	n	-154%	81%	-20%	n	n	n
O=C(CNC1CCCC1)Nc1ccc(N2CCCCCC2)cc1	n	-5.35	n	n	n	n	n	n	-13.0%	65.5%	66.0%	n
COc1cc(C(=O)NC(=S)Nc2ccc(Cl)c(C(=O)O)c2)cc(OC)c1OC	n	n	n	n	n	n	x	x	x	x	x	x
O=C(CCc1nc2ccccc2c(=O)[nH]1)N1CCN(C/C=C/c2ccccc2)CC1	n	n	n	n	n	n	x	x	x	x	x	x
O=C(Cc1ccccc1)NC(NC(=O)Cc1ccccc1)c1cccc([N+](=O)[O-])c1	n	n	n	n	n	n	x	x	x	x	x	x
Cc1ccc(C(=O)NC(=S)Nc2cccc3nsnc23)cc1	n	n	n	n	n	n	x	x	x	x	x	x
CC(Nc1nc(N2CCN(S(C)(=O)=O)CC2)nc2ccccc12)c1ccccc1 (stereo not given)	n	-6.05	n	n	n	n	-158.0%	n	-26.5%	52.0%	n	n
CCN(CC)CCNc1nc2c(c(=O)[nH]c(=O)n2C)n1CC(O)COc1ccc(Cl)cc1Cl (stereo not given)	n	-8.8	n	n	n	n	-308%	58%	-56%	35%	42%	n
COc1ccc(O)c(/C=N/Nc2nc3ccccc3[nH]2)c1	n	-5	n	n	n	n	n	n	n	n	n	n
Cc1ccc2c(c1)C1CN(C)CCC1N2C(=O)COc1ccc(N(C)S(=O)(=O)c2cccs2)cc1 (stereo not given)	n	-6	n	n	n	n	n	n	-22%	76%	53%	n
COc1ccc(CNc2ncnc3sccc23)cc1OC	n	n	n	n	n	n	x	x	x	x	x	x
CCCCN(CC)CCNC(=O)C1CCN(S(=O)(=O)c2cccc3nsnc23)CC1	n	n	n	n	n	n	x	x	x	x	x	x
Cc1ccc(SCC(=O)NNC(=O)c2ccccc2)cc1C	n	n	n	n	n	n	x	x	x	x	x	x
SMILES	TRPC4 potent	TRPC6 inhibitor	TRPC4 act	TRPC4 block	Yeast superoxide	TRPC6 act	HEK293 MPD ctr-2	HEK293 MPD ctr 2-2	TRPC4 ctr mod	TRPC4 ctr inh 2	TRPC6 block conf	TRPC6 act conf	others
CNC(=O)N(O)C1N(/N=C/c2ccc(C)cc2)C(=S)SC1(C)C (stereo not given)	n	n	n	n	n	n	x	x	x	x	x	x
CCC1CCCCN1CCn1c(=S)[nH]c2cc(OC)c(OC)cc2c1=O (stereo not given)	n	-6.3	n	n	n	n	n	n	10%	28%	n	n
COc1ccc(Cl)cc1NC(=O)NCC1CCN(Cc2cc(C)ccc2C)CC1	n	n	n	n	n	n	x	x	x	x	x	x
CC1CC(NC(=O)CCn2c(=O)oc3ccccc32)CC(C)(C)C1 (stereo not given)	x	x	x	x	n	x	x	x	x	x	x	x
Cc1cc(OCCN2CCC(Cc3ccccc3)CC2)ccc1[N+](=O)[O-]	n	-8.2	n	n	n	n	x	x	x	x	n	n	TRPC4 spec 2=54%;TRPC4 spec=n;HEK293 MPD ctr 2-1=n;HEK293 MPD ctr-1=n
Cn1cc(CN(CCCN2CCOCC2)C(=S)Nc2cccc(Cl)c2)c2ccccc21	n	-6.78	n	n	n	n	x	x	x	x	n	n	TRPC4 spec 2=n;TRPC4 spec=n;HEK293 MPD ctr 2-1=258.5%;HEK293 MPD ctr-1=n

Screens as filed in PubChem.
